The data set has as its target T1, recombinant CYP4F3B (Homo sapiens, UniProt Q08477).
T1 sequence (Q08477 1-520 isoform Q08477-2): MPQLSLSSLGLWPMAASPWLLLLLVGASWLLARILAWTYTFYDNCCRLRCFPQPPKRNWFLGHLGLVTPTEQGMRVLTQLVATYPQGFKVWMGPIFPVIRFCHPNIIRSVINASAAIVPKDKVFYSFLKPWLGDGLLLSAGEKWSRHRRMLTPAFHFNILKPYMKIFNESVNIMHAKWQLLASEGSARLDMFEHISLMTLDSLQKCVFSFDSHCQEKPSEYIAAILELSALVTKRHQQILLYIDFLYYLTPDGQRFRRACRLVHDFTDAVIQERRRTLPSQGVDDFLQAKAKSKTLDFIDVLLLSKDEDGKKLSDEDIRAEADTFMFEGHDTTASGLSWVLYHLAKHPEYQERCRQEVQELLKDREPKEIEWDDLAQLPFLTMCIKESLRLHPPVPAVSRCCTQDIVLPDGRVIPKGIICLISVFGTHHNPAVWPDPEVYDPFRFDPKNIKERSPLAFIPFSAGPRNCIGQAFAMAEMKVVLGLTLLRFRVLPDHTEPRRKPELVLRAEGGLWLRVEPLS
Put plainly: DB289 consumption by recombinant CYP4F3B. It counts as in vitro ADME. The conditions noted are these: 3.0 μM DB289, 50 pmol/ml P450, 15 min. A digest of the protocol:
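A second recombinant panel (Supersomes; the CYP2J2, CYP3A7 and CYP4F forms coexpressed with reductase and cytochrome b5). Each enzyme was incubated alone with 3.0 μM substrate and NADPH in pH 7.4 phosphate/MgCl2 at 37°C for 15 min. Acetonitrile quench with internal standard, centrifugation, LC/MS/MS. Percent consumed normalised to 0 min. Control Supersomes; means of duplicates.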

For the compound `CON=C(N)c1ccc(-c2ccc(-c3ccc(C(N)=NOC)cc3)o2)cc1` [DB289, 2,5-bis(4-amidinophenyl)furan-bis-O-methylamidoxime], the “percentage of substrate consumed” value is reported as 40%.
